Screening data as filed in PubChem.
Only some compounds are listed: those with a hit (about 1.7% of all), similar ones and a draw of the others.
HNF4A DNA FP: change in binding of human HNF4 alpha to DNA | HNF4a-FITC DNA binding, fluorescence polarization, 1 h | activity change, % at 10 µM | AID 1224865 | 360,000 compounds, 0.3% hits | P41235; in the data active = activity change above about 30%, passing the limit was not always enough
Rpn11 inh: Rpn11 (human) deubiquitinase inhibition; O00487; human 26S proteasome, Ub4-pepOG fluorescence polarization; 20S core pre-blocked with epoxomicin; calls only at 20 µM; 360,000 compounds, 0.59% hits;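 active = inhibition at 20 µM, scaled to each plate's controls, above about 33%, limit read from the data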
IDE inh: inhibits human insulin-degrading enzyme in HEK cells; inhibition, % at 5.59 µM; AID 434962; P14735; FAbetaB cleavage, fluorescence polarization; 320,000 compounds, 0.41% hits;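 active = percent inhibition above the average of all tested compounds plus 3 SD, set per screening campaign, cut at about 16% in these data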;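 also: IDE supplied by intact live HEK cells; FP after avidin binding of uncleaved biotin substrate so inhibition keeps polarization high; 0% = DMSO wells and 100% = 60 µM reference IDE inhibitor Ii1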
TPT1 inh: C. albicans TPT1 enzyme inhibition. inhibition, % at 5 µM. 300,000 compounds, 0.81% hits. AID 1962. recombinant caTPT1, FP RNA substrate dephosphorylation;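 active = inhibition above the mean of all tested compounds plus 3 SD, set per screening campaign, cut at about 24% in these data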;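 also: plate controls were DMSO alone for no effect and ferristatin control at 100 nM for full effect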
CSN inh: inhibitors of human CSN-mediated cullin deneddylation; AID 651999; Purified CSN, SCF-Nedd8-OG deneddylation, fluorescence polarization; 360,000 compounds, 0.38% hits; inhibition, % at 12.5 µM; Q92905;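 active = pattern-corrected inhibition above about 35%, with an unprinted fluorescence ratio check between 0.5 and 1.5, limit read from the data, passing the limit was not always enough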;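 also: 0% = enzyme with substrate and 100% = substrate without enzyme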
Target sequence (Q92905 whole entry, looked up, one chain of several): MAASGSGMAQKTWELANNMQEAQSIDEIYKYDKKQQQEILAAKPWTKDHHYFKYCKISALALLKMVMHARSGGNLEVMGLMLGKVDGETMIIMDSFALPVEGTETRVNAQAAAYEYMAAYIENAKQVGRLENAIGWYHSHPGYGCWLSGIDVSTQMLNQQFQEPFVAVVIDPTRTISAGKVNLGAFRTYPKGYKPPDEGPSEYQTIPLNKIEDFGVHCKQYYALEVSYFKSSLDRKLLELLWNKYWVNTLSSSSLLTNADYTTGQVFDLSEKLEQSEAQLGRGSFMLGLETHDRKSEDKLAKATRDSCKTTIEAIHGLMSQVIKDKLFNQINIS
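test system = HEK293T-derived human Csn5 enzyme | amount = 0.24 nM Csn5 enzyme, final concentration | medium = Tris/NaCl/DTT buffer, pH 7.5 | schedule = 90 min reaction at room temperature | signal = FP | evaluation = inhibition of Csn5 cleavage, % | compound dosing = single dose of 12.5 µM compound with 0.25% DMSO | probe or stimulus = 10 nM SCFSkp2-Nedd8OG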
IDE act: boosts human insulin-degrading enzyme activity in HEK cells; P14735; FAbeta-B cleavage, fluorescence polarization; 0% vehicle, 100% cell-free pure enzyme wells; activation, % at 5.96 µM; 340,000 compounds, 0.073% hits; AID 493087;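 active = activation above the mean of all tested compounds plus 3 SD, set per screening campaign, cut at about 17% in these data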
TPT1 inh confirm: confirmation of Candida albicans TPT1 inhibitors; recombinant caTPT1, fluorescence polarization, RNase T1 coupled; inhibition, % at 5 µM; 2,400 compounds, 74% hits; shares compounds with TPT1 inh;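 active = inhibition above the primary screen limit, the mean inhibition of all tested compounds plus 3 SD, cut at about 25% in these data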
RNase T1 inh: RNase T1 inhibition in TPT1 counter-screen. RNase T1 cleavage, fluorescence polarization, 1536-well. inhibition, % at 5 µM. 2,400 compounds, 83% hits. shares compounds with TPT1 inh;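 active = inhibition above the solvent-only control well mean plus 3 SD, limit set per screening run, cut at about 23% in these data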;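 also: plate controls were DMSO wells with enzyme for no effect and wells without RNase T1 for full effect; inhibitors block cleavage so intact labeled substrate keeps polarization high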
Target sequence (P00651 whole entry, looked up): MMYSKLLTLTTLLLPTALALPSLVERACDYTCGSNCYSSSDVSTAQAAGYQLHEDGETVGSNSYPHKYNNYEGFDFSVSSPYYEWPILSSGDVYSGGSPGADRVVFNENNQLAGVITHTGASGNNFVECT
IDE cell inh cf: confirmation of human insulin-degrading enzyme inhibitors in cells. AID 435028. 1,200 compounds, 51% hits. shares compounds with IDE inh. HEK cells, FAbetaB cleavage, fluorescence polarization. inhibition, % at 5.59 µM;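 active = mean inhibition across triplicate wells above the cutoff set by the earlier primary insulin-degrading enzyme screen, cut at about 16% in these data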;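 also: 0% = DMSO wells and 100% = 60 µM reference IDE inhibitor Ii1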
HEK293 tox: counter-screen for IDE inhibitors: cytotoxicity in HEK cells; shares compounds with IDE inh; inhibition, % at 5.59 µM; 1,200 compounds, 28% hits; HEK293 cytotoxicity, ATP luminescence; in the data active = inhibition above about 22%;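 also: 0% = vehicle wells and 100% = reference cytotoxic drug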
Rpn11 confirm: confirmation of human proteasome Rpn11 inhibitors; 1,900 compounds, 29% hits; shares compounds with Rpn11 inh; inhibition, % at 20 µM; purified human 26S proteasome, Ub4-pepOG fluorescence polarization; proteasome pretreated with epoxomicin
MMP-2 counter-1: MMP-2 (human) inhibition counter-screen. recombinant MMP-2, FRET peptide cleavage fluorescence. AID 602330. inhibition, % at 20 µM. shares compounds with Rpn11 inh. 1,900 compounds, 4% hits;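 also: human MMP-2 activated beforehand with APMA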
Thrombin inh: thrombin (bovine) inhibition counter-screen; shares compounds with Rpn11 inh; bovine thrombin cleavage of Ub4-pepOG, fluorescence polarization; inhibition, % at 20 µM; 1,900 compounds, 13% hits;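 active = mean inhibition at least 40% at 20 µM, or signal 3 deviations below plate average, so some actives read negative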;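 also: plate controls were thrombin with DMSO for no effect and buffer wells lacking thrombin for full effect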
CSN deneddyl val: Csn5 (human) deneddylation inhibition, single-concentration validation; shares compounds with CSN inh; 540 compounds, 62% hits; Csn5 deneddylation of SCF-Nedd8OG, fluorescence polarization, 90 min; inhibition, % at 16.6 µM; in the data active = inhibition above about 50%;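 also: 0% = DMSO with enzyme and 100% = no enzyme wells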
MMP-2 counter-2: blocks human MMP-2 in a CSN deneddylation counter-screen | inhibition, % at 16.6 µM | 540 compounds, 33% hits | recombinant MMP-2, FRET substrate fluorescence, 60 min | shares compounds with CSN inh;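 active = corrected plate-normalized z-score of 5 or more, or -5 or less, or inhibition of 15% or more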;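 also: plate controls were DMSO wells with enzyme for no effect and buffer wells lacking MMP-2 for full effect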
Thrombin counter: blocks bovine thrombin in a CSN deneddylation counter-screen. 540 compounds, 49% hits. shares compounds with CSN inh. inhibition, % at 16.6 µM. bovine thrombin cleavage of Ub4-pepOG, fluorescence polarization;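 active = inhibition at or above a set limit, with a fluorescence interference ratio between 0.5 and a set maximum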
The depositor's hits bear a star; i = inactive; . = not tested or not shown; + = active, no number. Rule as the data show it, unless noted: active = inhibition above about 40%; inactive = the rest.

SMILES	HNF4A DNA FP	Rpn11 inh	IDE inh	TPT1 inh	CSN inh	IDE act	TPT1 inh confirm	RNase T1 inh	CSN deneddyl val	MMP-2 counter-2	Thrombin counter	others
Cc1cc(/C=C2\SC(=S)NC2=O)c(C)n1C	44*	+	6	53*	76*	-7	69*	84*	53*	24*	39*	Rpn11 confirm=121*;MMP-2 counter-1=35;Thrombin inh=91*
O=C(N/N=C/c1c(O)ccc2ccccc12)c1ccc(Br)o1	13	i	99*	39*	37*	-91	51*	56*	66*	12	6	IDE cell inh cf=142*;HEK293 tox=102*
N=c1c(C(=O)NC2CCCC2)cc2c(=O)n3ccccc3nc2n1C1CCCC1	5	i	-7	2	5	1	.	.	.	.	.
COc1cc(/C=C2/SC(=S)N(Cc3ccccc3)C2=O)ccc1OCC(=O)O	8	i	13	10	11	-2	.	.	.	.	.
Cc1cc(/C=C2\SC(=S)NC2=O)c(C)n1-c1ccc(O)cc1	99*	.	12	95*	60*	-6	108*	119*	50*	28*	50*
O=c1oc(/C=C/c2ccc([N+](=O)[O-])s2)nc2ccccc12	9	+	2	60*	50*	1	59*	70*	189*	1	25*
O=[N+]([O-])c1ccc(N2N=C(c3ccco3)CC2c2ccccc2)cc1 (configuration not stated)	50*	.	22*	135*	42*	-10	107*	108*	83*	-3	36*
CC1CCCN(CC(O)COC(c2ccccc2)c2ccccc2)C1 (configuration not stated)	5	i	-4	-6	-8	6	.	.	.	.	.
O=c1c2ccccc2nc(/C=C/c2cccc(Br)c2)n1CCCO	3	i	2	-1	2	2	.	.	.	.	.
Cc1cc(C)nc(NN2C(=O)/C(=C/c3ccc(O)cc3)SC2=S)n1	94*	.	76*	58*	92*	-109	68*	71*	46	-13	83*	IDE cell inh cf=148*;HEK293 tox=10
CCOc1ccc(N2CSC3=C(C#N)C(c4ccco4)CC(=O)N3C2)cc1 (configuration not stated)	1	i	10	10	-2	8	.	.	.	.	.
O=C(O)CCCN1C(=O)/C(=C/c2ccc(-c3nc4ccccc4s3)o2)SC1=S	51*	+	3	48*	122*	0	95*	103*	.	1	-13	Rpn11 confirm=44*;MMP-2 counter-1=-16;Thrombin inh=-64
COc1ccccc1-n1cc([C@@H]2C[C@H]3CN(c4ccccc4)C(=O)[C@]34CCCN24)cn1	65*	.	11	60*	54*	.	47*	61*	69*	-3	37*
CC(/C=N/n1c(-c2cccnc2)n[nH]c1=S)=C\c1ccco1	-7	i	5	-3	11	-6	.	.	.	.	.
C=CCNc1nc(C2(C)CC3(CC(C)OC3=O)C(=O)O2)cs1 (configuration not stated)	-2	i	-3	-2	2	3	.	.	.	.	.
O=C(NCc1ccncc1)c1cc(-c2ccc(Cl)cc2)oc1C(F)(F)F	3	i	11	-4	2	2	.	.	.	.	.
C=CCn1c(=O)/c(=C/c2ccc(Cl)cc2)s/c1=C(/C#N)c1nnc2n1CCCCC2	4	i	-3	-4	2	-4	.	.	.	.	.
Cn1cccc1/C=C1\CC(C(C)(C)C)C/C(=C\c2cccn2C)C1=O (configuration not stated)	140	.	3	176*	97*	-7	162*	149*	93*	-34*	45
NNC(=O)c1oc2nc(-c3ccc(Cl)cc3)cc(-c3ccccc3)c2c1N	8	i	.	.	7	2	.	.	.	.	.
COCCn1cnc2c1c(=O)n(Cc1ccccc1C#N)c(=O)n2Cc1ccccc1	-4	i	-4	0	3	6	.	.	.	.	.
O=C(O)CCCCCN1C(=O)/C(=C\c2ccc(-c3ccc(Cl)cc3)o2)SC1=S	101	.	-3	27*	61*	7	65*	81*	74*	16*	25*
O=C1COc2cc(O)ccc21	-3	i	.	.	-1	3	.	.	.	.	.
COc1ccccc1N1C(=N)S/C(=C\c2ccc(-c3ccccc3C(=O)O)o2)C1=O	15	+	14	57*	35*	-7	76*	87*	60*	8	31*	Rpn11 confirm=74*;MMP-2 counter-1=24;Thrombin inh=47*
O=[N+]([O-])c1ccc(N/N=C/c2c[nH]c3ccccc23)c(S(=O)(=O)Nc2ccc(Cl)cc2)c1	65*	.	1	36*	39*	1	107*	108*	82*	7	12
